Shown is part of a subset that was picked to be rich in hits.
Lmaj promast – reduces viability of Leishmania major promastigotes | inhibition, % at 10 µM | resazurin fluorescence viability | AID 1063 | 9% of 200,000 active; in the data active = inhibition above about 50%;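 also: promastigotes grown with compound for 44 hours at 28 °C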
HSF1 inhib – HSF1 inhibition. activity change, negative = inhibition, % at 7.5 µM (by protocol). 0.77% of 300,000 active. NIH3T3-HGL HSE-luciferase, MG132-induced, luminescence 8 h; stronger effect = lower value;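 active = more than half of replicate wells show activity change below -50%, luminescence cut by over half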;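 also: luciferase reports HSF-1 transcriptional activity via heat shock element; 0% = median of DMSO wells and -100% = zero luminescence signal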
Hsp70 act – transcriptional activators of Hsp70; HeLa Hsp70 promoter luciferase reporter, luminescence; scaled: vehicle 0, proteasome-inhibitor control 100%; activation, % at 10 µM; 0.04% of 200,000 active;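 active = activation above the mean across all tested compounds plus 3 SD, cutoff set per campaign, cut at about 5.5% in these data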;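 also: 100% = MG132 at 30 µM as the positive control and 0% = DMSO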
T cruzi inh – T. cruzi replication inhibition. T. cruzi beta-gal in NIH3T3, luminescence, 90 h. inhibition, % (test concentration not listed). 1.4% of 300,000 active. AID 1885;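 active = mean inhibition across valid replicates above about 55%, limit read from the data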;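 also: signal also drops with host cell toxicity which is not excluded here; 0% = plate median of DMSO wells and 100% = zero luminescence signal; higher percent means less beta-gal luminescence so fewer parasites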
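Read-out: Parasite load inhibition, % | Test system: Mouse NIH/3T3 fibroblasts infected with β-gal-expressing T. cruzi Tulahuen C4 | Amount: 5,000 cells/well | Medium: DMEM, 2% fetal bovine serum | Signal: GalScreen β-gal luminescence, detergent lysis, 60 min | Timing: 3 h attach, ≥90 h co-culture | Also added: Tulahuen C4 trypomastigotes, 5000/well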
HSF1 activator – increases HSF-1 driven luciferase reporter signal. 1.7% of 300,000 active. activation, % at 9 µM. NIH3T3-HGL HSF-1 luciferase reporter, MG132, 8 h; 100% = twice DMSO control signal. AID 504408;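 active = mean replicate activation of at least 50% with a set share of replicates each reaching 50%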;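 also: 0% = median of the neutral control wells and 100% = twice that signal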
The depositor's hits bear a star; ? = inconclusive; nt = not tested or not shown.

SMILES	Lmaj promast	HSF1 inhib	Hsp70 act	T cruzi inh	HSF1 activator
Cc1ccc(Cn2c(C(=O)NCCCN3CCOCC3)cc3sccc32)cc1	87*	7	0	16	21
Brc1ccc(CNc2ccc3ncccc3c2)cc1	nt	47	nt	35	79*
CC(=O)Nc1ccc(S(=O)(=O)N2CCC(C(=O)NCc3cccnc3)CC2)cc1	nt	-5	nt	-8	10
COC1CCCN(C(=O)c2cccc(OC3CCN(S(=O)(=O)N(C)C)CC3)c2)C1 (configuration not stated)	nt	2	nt	-6	-1
COc1ccccc1CNC(=O)C1CCCN(S(=O)(=O)c2cccs2)C1 (configuration not stated)	nt	-9	nt	9	8
Cc1cccc(N2CCN(C(=O)Cc3ccc(-n4c(=O)[nH]c5ccsc5c4=O)cc3)CC2C)c1 (configuration not stated)	56*	1	0	11	-1
O=[N+]([O-])c1ccc(/C=C/C2=NN(c3ccccc3)C(c3ccco3)C2)o1 (configuration not stated)	42	5	0	61*	6
O=C1c2ccccc2C(=O)N1CCc1csc(-c2cccc(F)c2)n1	0	29	0	-5	83*
Cc1cc(N/N=C/c2ccccc2Br)nc2ccccc12	52*	-8	0	?	-18
COc1ccc(S(=O)(=O)NCC2CCCN(C(=O)CSC)C2)cc1 (configuration not stated)	nt	7	nt	4	16
O=C(CNCC1CCCCC1)Nc1cccc(S(=O)(=O)N2CCOCC2)c1	79*	5	0	4	-2
c1coc(-c2nc3nc4ccccc4nc3n2-c2ccc3c(c2)OCCO3)c1	84*	nt	0	nt	nt
Cc1ccc(C(=O)N/N=C/c2ccc(-c3cccc(Cl)c3)o2)cn1	nt	-1	nt	3	4
COc1ccc(-c2cc(C(=O)NCC3CCCO3)c3cc(C(C)C)ccc3n2)cc1 (configuration not stated)	nt	-3	nt	8	-4
CCCn1c(N)c(NCCN2CCOCC2)c(=O)[nH]c1=O	-2	-6	0	-9	-5
O=C(N/N=C/C=C\c1ccco1)c1ccccn1	nt	33	nt	0	62*
O=C(CCl)NN1C(=O)NC(c2ccccc2)(c2ccccc2)C1=O	nt	4	nt	-18	4
CCOC(=O)N1CCN(C(=O)c2ccc(Cn3c(=S)[nH]c4ccc(Br)cc4c3=O)cc2)CC1	nt	-15	nt	28	-30
COc1cccc(/C=N/NC(=O)C(=O)N2CCCC2)c1O	53*	5	0	-9	-6
Cc1nn(-c2ccccc2)c(N2CCCC2)c1/C=N/Nc1ccc(S(=O)(=O)Nc2ccccc2)cc1[N+](=O)[O-]	97*	-14	0	53	2
CCN1CCN(c2ccc(S(=O)(=O)N3CCCCC3)cc2NC(=O)c2ccc([N+](=O)[O-])o2)CC1	nt	15	nt	60*	9
CCN1CC=C2C(C#N)=C(N)C(C#N)(C#N)C(c3cc(Cl)ccc3Cl)C2C1 (configuration not stated)	65*	-3	0	3	-5
COc1ccc(S(=O)(=O)Nc2ccccc2C(N)=O)cc1OC	4	nt	0	-14	nt
Cn1cc(C(=O)N/N=C/C=C/c2ccccc2)ccc1=O	36	-8	0	-22	2
Clc1ccc(SCCOCCN2CCCCC2)cc1	98*	0	0	?	1
SMILES	Lmaj promast	HSF1 inhib	Hsp70 act	T cruzi inh	HSF1 activator
Cc1c(C(=O)O)cccc1-n1c(C)cc(/C=N/NC(=O)c2cc3ccccc3o2)c1C	56*	-1	0	1	-3
CCOC(=O)CNC(c1ccccc1)c1cc(Br)ccc1NC(=O)CCN1CCOCC1 (configuration not stated)	98*	27	0	?	63*
C=CCN(CC=C)C(=S)NC(=O)c1ccc(OC)cc1	8	-2	0	33	2
CCOc1ccc(NC(=O)CN2C(=O)COc3ccccc32)cc1	nt	0	nt	5	-2
Cc1nn(-c2ccccc2)c(Cl)c1C(=O)NCCCCNC(=O)c1c(C)nn(-c2ccccc2)c1Cl	8	5	0	-1	31
O=C(Nc1ccccc1Cl)c1cc2ccccc2o/c1=N\O	nt	35	nt	-40	72*
CC(=O)Oc1ccc2ccccc2c1C(NC(=O)Cc1ccccc1)c1ccccc1 (configuration not stated)	28	4	0	12	14
COc1ccc(CNC(=O)/C=C/c2ccc(S(=O)(=O)NCc3ccco3)cc2)cc1OC	68*	1	0	-10	-7
CCc1ccccc1NC(=S)N1CCN(c2cccc(OC)c2)CC1	nt	-10	nt	-11	-25
Cc1ccnc(NC(=O)Nc2ccc(F)cc2)c1	-4	29	0	1	61*
CC(Oc1ccc(NC(=O)c2ccco2)cc1)C(=O)N1c2ccccc2CC1C (configuration not stated)	58*	2	0	-9	13
CC(C)COP(=O)(OCC(C)C)C(Nc1ccccc1)c1ccccc1 (configuration not stated)	nt	7	nt	17	-2
COc1ccc(/C=C/C(=O)c2c(O)ccc3c(C)cc(=O)oc23)cc1	88*	1	0	-28	34
CC1CCCC/C1=N\Nc1ccc(S(N)(=O)=O)cc1[N+](=O)[O-] (configuration not stated)	8	44	0	4	68*
O=C(Nc1ccn(Cc2c(F)c(F)cc(F)c2F)n1)c1ccc(COc2ccc(Cl)cc2Cl)o1	11	27	0	51	36
CC1CC1C(=O)Nc1ccc(-c2ccccc2)cc1 (configuration not stated)	51*	15	0	0	17
COc1ccc(C2=NN(C(C#N)c3ccc(OC)c(OC)c3)C(c3ccccc3)C2)cc1 (configuration not stated)	100*	32	0	26	90*
Brc1ccc(C2C3=C(Nc4ncnn42)c2ccccc2OC3c2ccncc2)cc1 (configuration not stated)	75*	-5	0	60*	-10
CC(CCc1ccccc1)NC(=O)CCNC(=O)Cn1ccc2ccccc2c1=O (configuration not stated)	-5	0	0	-13	4
CC/C(=N\n1nnnc1Nc1ccccc1)c1ccccc1	5	3	-1	-8	7
Clc1ccccc1CSC1=NCCCN1	-1	-5	0	4	-3
COc1ccc2sc(N(CCCN(C)C)C(=O)c3ccc(S(=O)(=O)N4CCCc5ccccc54)cc3)nc2c1	nt	-17	nt	62*	-6
O=C(CNC(=O)c1ccc2c(c1)OCCO2)N/N=C/c1ccc([N+](=O)[O-])cc1	nt	-5	nt	-1	-5
CC(C)N(C)CCOC(=O)/C=C/c1ccccc1	4	1	0	-5	4
Cc1cccc(C)c1OCc1cc(C(=O)N2CCN(c3ccccn3)CC2)no1	nt	0	nt	2	-9
Clc1ccc(N/N=C/c2cccnc2)cc1	62*	7	0	46	25
CC1=Nn2c(nnc2-c2ccc(F)cc2)SC1	-2	-2	0	-19	30

Bioassay records from PubChem BioAssay.
